According to ChEMBL document CHEMBL3853349, “Diversity-Oriented Synthesis as a Strategy for Fragment Evolution against GSK3β” (ACS Med Chem Lett, 2016):
Activity calls are given as the source filed them. The rule behind the calls is not given here.

Tests used:
[1] = biological target: T1, Glycogen synthase kinase-3 beta (Homo sapiens, UniProt P49841); assay: Binding affinity to GSK-3 beta (unknown origin) assessed as assessed as thermal shift at 2.5 mM by differential scanning fluorimetry
Procedure, shortened: (§1)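 Differential scanning fluorimetry on GSK3β, reported as thermal stabilization ΔT in °C. Compounds were tested at 2.5 mM by default; the growth-vector analogue set was run at 1.25 mM for ranking.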
Target sequence in this assay (P49841 whole entry, looked up): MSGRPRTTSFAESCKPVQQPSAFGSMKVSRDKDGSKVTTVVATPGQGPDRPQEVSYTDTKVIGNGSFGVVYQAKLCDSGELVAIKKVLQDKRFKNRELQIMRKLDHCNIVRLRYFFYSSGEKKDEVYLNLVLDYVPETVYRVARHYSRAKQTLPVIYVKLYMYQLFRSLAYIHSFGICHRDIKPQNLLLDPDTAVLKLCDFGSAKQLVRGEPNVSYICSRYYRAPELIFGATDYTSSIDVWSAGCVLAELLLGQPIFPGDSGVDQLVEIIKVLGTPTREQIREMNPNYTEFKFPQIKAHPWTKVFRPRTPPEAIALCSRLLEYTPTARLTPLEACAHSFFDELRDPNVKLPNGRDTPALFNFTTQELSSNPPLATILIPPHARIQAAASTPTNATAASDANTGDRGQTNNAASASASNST

[2] = biological target: T1, Glycogen synthase kinase-3 beta; assay: Inhibition of recombinant full-length N-terminal GST tagged human GSK-3 beta expressed in baculovirus infected Sf9 insect cells at 1 mM using GSM as substrate after 5 mins by ADP-Glo luminescence assay
Procedure, shortened: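 Single-point ADP-Glo biochemical inhibition of GSK3β with compound at 1 mM, used to rank analogues alongside DSF.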
Target sequence in this assay (P49841 whole entry, looked up): as above

[3] = biological target: T1, Glycogen synthase kinase-3 beta; assay: Binding affinity to GSK-3 beta (unknown origin) assessed as thermal shift at 1.25 mM by differential scanning fluorimetry; procedure, shortened: as §1
Target sequence in this assay (P49841 whole entry, looked up): as above

[4] = biological target: T1, Glycogen synthase kinase-3 beta; assay: Inhibition of recombinant full-length N-terminal GST tagged human GSK-3 beta expressed in baculovirus infected Sf9 insect cells using GSM as substrate after 5 mins by ADP-Glo luminescence assay
Target sequence in this assay (P49841 whole entry): as the sequence (P49841 whole entry, looked up) above

[5] = biological target: T1, Glycogen synthase kinase-3 beta; assay: Binding affinity to GSK-3 beta (unknown origin) after 30 mins by isothermal titration calorimetry
Target sequence in this assay (P49841 whole entry): as the sequence (P49841 whole entry, looked up) above

[6] = organism: Homo sapiens; assay: Selectivity ratio of IC50 for CDK5 (unknown origin) to IC50 for GSK-3 beta (unknown origin)
[7] = biological target: T1, Glycogen synthase kinase-3 beta; assay: Binding affinity to GSK-3 beta (unknown origin) by WaterLOGSY NMR analysis
Target sequence in this assay (P49841 whole entry, looked up): as above

[8] = biological target: T1, Glycogen synthase kinase-3 beta; assay: Binding affinity to GSK-3 beta (unknown origin) by STD NMR analysis
Target sequence in this assay (P49841 whole entry, looked up): as above

Row | deltaT [1] | inhibition [2] | deltaT [3] | Compound | further results
1 | 0 °C | 9% |  | C[C@@H]1Nc2ccccc2NC1=O | 
2 | 0.5 °C | 29% |  | C[C@@H]1Nc2cnccc2NC1=O | 
3 | 0.8 °C |  |  | O=C1Nc2ncccc2N2C[C@H](O)C[C@@H]12 | 
4 |  | 35% | 0.5 °C | Cc1nc2cccnc2[nH]c1=O | 
5 | 0 °C | 17% |  | C[C@@H]1CNc2ncccc2N1 | 
6 | 0 °C | 12% |  | C[C@H]1Nc2ccccc2NC1=O | 
7 |  | 78% | 2.1 °C | O=C1Nc2ncccc2N[C@H]1Cc1ccc(O)cc1 | 
8 | 0 °C | 19% |  | C[C@H]1Nc2cccnc2N(C)C1=O | 
9 |  | 76% | 1.7 °C | O=C1Nc2ncccc2N[C@H]1Cc1c[nH]c2ccccc12 | IC50 [4]: 322 µM
10 | 2.3 °C | 57% | 1.6 °C | CC(C)[C@H]1Nc2cccnc2NC1=O | 
11 |  | 94% | 4.5 °C | O=C1Nc2ncccc2N[C@@H]1Cc1c[nH]c2ccccc12 | Kd [5]: 9 µM; IC50 [4]: 18 µM; Ratio IC50 [6]: 50
12 | 1.4 °C | 66% |  | C[C@H]1Nc2ncccc2NC1=O | 
13 | 0.5 °C | 25% |  | C[C@H]1Nc2cnccc2NC1=O | 
14 |  | 25% | 0 °C | CC(C)[C@@H]1Nc2cccnc2NC1=O | 
15 | 1.4 °C | 69% |  | C[C@@H]1Nc2ccncc2NC1=O | 
16 | 1.7 °C | 46% | 1 °C | C[C@H]1Nc2cccnc2NC1=O | Activity [7]: Active; Kd [5]: 600 µM; Activity [8]: Active
17 |  | 63% | 1.6 °C | O=C1Nc2ncccc2N[C@@H]1Cc1ccccc1 | 
18 | 0.7 °C | 26% |  | CC1(C)Nc2cccnc2NC1=O | 
19 | 1 °C | 63% |  | C[C@@H]1Nc2ncccc2NC1=O | 
20 | 1.6 °C | 61% |  | C[C@H]1Nc2ccncc2NC1=O | 
21 | 0.5 °C | 19% | 0 °C | C[C@@H]1Nc2cccnc2NC1=O | 
22 | 0.5 °C |  |  | O=C1Nc2ncccc2N[C@H]1CO | 
23 |  | 88% | 2.9 °C | O=C1Nc2ncccc2N[C@@H]1Cc1ccc(O)cc1 | 
24 |  | 55% | 0 °C | O=C1Nc2ncccc2N[C@H]1Cc1ccccc1 | 
